Results on three compounds are retold here after ChEMBL document CHEMBL2203272, “New fluorescent bile acids: synthesis, chemical characterization, and disastereoselective uptake by Caco-2 cells of 3-deoxy 3-NBD-amino deoxycholic and ursodeoxycholic acid” (Bioorg Med Chem, 2012).

Structures are written as SMILES.

The subject of data set [1] is Caco-2. Nature of the data set: Cellular uptake in human Caco2 cells at 10 uM at 4 to 37 degC after 90 mins by fluorescence assay. In kind it is ADME, cell-based. The following applies: caco-2, 1.5 h. The procedure, abridged:
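Caco-2 grown 21 d on 24-well plates as polarised monolayers; compound at 10 μM in bicarbonated Krebs-Ringer buffer (HEPES, pH 7.4) with 0.1% DMSO, at 37°C or 4°C, sampled 5–90 min. Washed twice with ice-cold KRB, lysed in 1% Triton X-100, lysate fluorescence read at ex 485/em 520 nm, normalised to BCA protein. Active uptake = 37°C minus 4°C; mean ± SD, n = 3.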

For data set [2], the system named is Caco-2. As to the kind of experiment: Cellular uptake in human Caco2 cells at 4 to 37 degC after 20 mins by fluorescence assay. It counts as ADME, cell-based. Conditions: caco-2, 20 min; call rule not given here. The procedure, abridged:
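Uptake into 21-d Caco-2 monolayers over 20 min at 37°C and 4°C, in KRB pH 7.4 with 0.1% DMSO. Monolayers washed with ice-cold KRB and solubilised in 1% Triton X-100. Fluorescence read at ex 485/em 520 nm with BCA protein normalisation. Active part taken as the 37°C minus 4°C difference; n = 3.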

The nature of data set [3]: Stability of the compound in MeCN/phosphate buffer assessed as compound remaining at pH 7.4 measured for 24 hrs by HPLC analysis. In kind it is physicochemical. Conditions: pH 7.4, 24 h. In short, it runs like this:
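Solution at 0.01 mg/ml (stock) in 2% MeCN/phosphate buffer pH 7.4, held at 37°C for 24 h and injected hourly. Analysed by C18 reversed-phase HPLC with MeCN/pH 2.5 phosphate buffer gradient, 1.0 ml/min, column 37°C, detection 346 nm; remaining compound followed by peak area.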

For a further data set, the system named is Huh-7. Nature of the data set: Cytotoxicity against human HuH7 cells assessed as cell viability at 1 to 100 uM up to 24 hrs by MTT assay. It counts as cell-based. Conditions: huh-7, 24 h. In short, it runs like this:
(§1)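 HUH-7 and SKGT-4 cells exposed up to 100 μM for up to 24 h; viability by MTT assay.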

The test system of data set [4] is Caco-2. Nature of the data set: Cytotoxicity against human Caco2 cells assessed as cell viability at 1 to 100 uM up to 100 mins by MTT assay. The following applies: caco-2, 100 min. It counts as cell-based. The procedure, abridged: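 Caco-2 monolayers exposed to 1–100 μM for up to 100 min; viability by MTT assay.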
In general terms: Formazan colour is commonly taken as a measure of viable cells.

For data set [5], the system named is Caco-2. As to the kind of experiment: Cellular uptake in human Caco2 cells at 10 uM at 4 degC by fluorescence assay. In kind it is ADME, cell-based. The following applies: caco-2, 10 µM, TDE = time-dependent effect. The procedure, abridged: (§2)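 21-d polarised Caco-2 monolayers incubated with 10 μM in KRB (pH 7.4, 0.1% DMSO) at 37°C or 4°C. Sampled at 5, 10, 15, 30, 45, 60 and 90 min. Cells washed twice with ice-cold KRB and lysed in 1% Triton X-100. Lysate fluorescence read at ex 485/em 520 nm and normalised to BCA protein; mean ± SD, n = 3.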

For data set [6], the system named is Caco-2. As to the kind of experiment: Cellular uptake in human Caco2 cells at 10 uM at 37 degC by fluorescence assay. It counts as ADME, cell-based. The following applies: caco-2, 10 µM, TDE = time-dependent effect. The procedure, abridged:
as §2

A short description of data set [7]: Cytotoxicity against human SKGT4 cells assessed as cell viability at 1 to 100 uM up to 24 hrs by MTT assay. It counts as cell-based. The following applies: skgt4, 24 h. In short, it runs like this: as §1
Data set [8] has as its system Caco-2. As to the kind of experiment: Cellular uptake in human Caco2 cells assessed as uptake rate measured per mg of protein at 1 to 100 uM at 4 to 37 degC after 20 mins by Eadie-Hofstee plot method. In kind it is ADME, cell-based. The following applies: caco-2, 20 min. In short, it runs like this:
(§3)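 Caco-2 monolayers grown 21 d, exposed to 1–100 μM in bicarbonated Krebs-Ringer buffer (HEPES, pH 7.4, 0.1% DMSO) for 20 min at 37°C and 4°C. Washed twice with ice-cold KRB, lysed in 1% Triton X-100, fluorescence read at ex 485/em 520 nm and normalised to BCA protein. Active uptake = 37°C minus 4°C. Km/Vmax from Michaelis-Menten non-linear least squares fit, Eadie-Hofstee plot; n = 3.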

Data set [9] is described as follows: Cellular uptake in human Caco2 cells assessed as uptake rate at 1 to 100 uM at 4 to 37 degC after 20 mins by Eadie-Hofstee plot method. In kind it is ADME, cell-based. Conditions: Caco-2 cells. The procedure, abridged: as §3

As for `O=[N+]([O-])c1ccc(NC2CCCCC2)c2nonc12`, the Drug uptake result in the data set on Caco-2 [1] is listed as “Active”; in the data set on Caco-2 [2] it was “Dose-dependent effect”.

Consider `C[C@H](CCC(=O)O)[C@H]1CC[C@H]2[C@@H]3[C@@H](O)C[C@@H]4C[C@@H](Nc5ccc([N+](=O)[O-])c6nonc56)CC[C@]4(C)[C@H]3CC[C@]12C`, for which the Stability entry in data set [3] is reported as “Stable”. For the same compound, the Activity entry (in the data set on Huh-7; in the data set with Caco-2 [4]; in data set [7]) was “Non-toxic” in each case. Besides, the Drug uptake result in the data set on Caco-2 [5] and in the data set with Caco-2 [6] was “tde” in each case.

Consider `C[C@H](CCC(=O)O)[C@H]1CC[C@H]2[C@@H]3CC[C@@H]4C[C@H](Nc5ccc([N+](=O)[O-])c6nonc56)CC[C@]4(C)[C@H]3C[C@H](O)[C@]12C`, for which, in the data set on Caco-2 [8], the maximum rate (Vmax) amounted to 1.8 nmol/min/mg. Also, the Activity entry (in the data set with Huh-7; in the data set on Caco-2 [4]; in data set [7]) was “Non-toxic” throughout. In addition, in [9], the Km at 20 min, up to 100 µM was 28.2 µM. In addition, the Drug uptake result is recorded as “tde” with Caco-2 [5], “tde” with Caco-2 [6] and “Dose-dependent effect” in the data set on Caco-2 [2].

A word on the Vmax: it is the top rate of the reaction or transport when substrate is in excess. For orientation: Km means the concentration of substrate that gives half-maximal velocity.
